The source made the active and inactive calls. The rule behind the calls is not given here.
What was measured:
[1] = target: T1, Aldo-keto reductase family 1 member C3 (Homo sapiens) (UniProt P42330); experiment: Inhibition of human 17beta-HSD5 expressed in HEK293 cells assessed as enzyme-mediated transformation of [14C]-4-androstene-3,17-dione in to [14C]-testosterone at 0.3 uM after 18 hrs; type: cell-based
T1 sequence (whole entry): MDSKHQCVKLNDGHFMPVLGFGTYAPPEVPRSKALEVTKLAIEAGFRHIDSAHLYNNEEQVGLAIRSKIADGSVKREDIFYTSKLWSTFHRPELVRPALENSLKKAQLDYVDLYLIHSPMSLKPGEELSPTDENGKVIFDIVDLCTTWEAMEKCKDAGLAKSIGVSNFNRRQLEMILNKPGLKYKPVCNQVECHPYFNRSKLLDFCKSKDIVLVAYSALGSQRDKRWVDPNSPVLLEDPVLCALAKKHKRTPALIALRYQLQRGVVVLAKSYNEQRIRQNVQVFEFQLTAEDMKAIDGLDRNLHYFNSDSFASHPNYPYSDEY
How it was run: (§1)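 Intact HEK-293 cells stably over-expressing human 17β-HSD5, in freshly changed culture medium. [14C]-4-androstene-3,17-dione is added at 100 nM with inhibitor from an ethanolic solution; controls get ethanol only. After 18 h the conversion to [14C]-T is measured.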

[2] = target: T1, Aldo-keto reductase family 1 member C3 (Homo sapiens); experiment: Inhibition of human 17beta-HSD5 expressed in HEK293 cells assessed as enzyme-mediated transformation of [14C]-4-androstene-3,17-dione in to [14C]-testosterone at 3 uM after 18 hrs; type: cell-based; how it was run: as §1
[3] = target: T2, Progesterone receptor (Rattus norvegicus) (UniProt Q63449); experiment: Binding affinity to rat uterus progesterone receptor at 0.01 uM
T2 sequence (whole entry): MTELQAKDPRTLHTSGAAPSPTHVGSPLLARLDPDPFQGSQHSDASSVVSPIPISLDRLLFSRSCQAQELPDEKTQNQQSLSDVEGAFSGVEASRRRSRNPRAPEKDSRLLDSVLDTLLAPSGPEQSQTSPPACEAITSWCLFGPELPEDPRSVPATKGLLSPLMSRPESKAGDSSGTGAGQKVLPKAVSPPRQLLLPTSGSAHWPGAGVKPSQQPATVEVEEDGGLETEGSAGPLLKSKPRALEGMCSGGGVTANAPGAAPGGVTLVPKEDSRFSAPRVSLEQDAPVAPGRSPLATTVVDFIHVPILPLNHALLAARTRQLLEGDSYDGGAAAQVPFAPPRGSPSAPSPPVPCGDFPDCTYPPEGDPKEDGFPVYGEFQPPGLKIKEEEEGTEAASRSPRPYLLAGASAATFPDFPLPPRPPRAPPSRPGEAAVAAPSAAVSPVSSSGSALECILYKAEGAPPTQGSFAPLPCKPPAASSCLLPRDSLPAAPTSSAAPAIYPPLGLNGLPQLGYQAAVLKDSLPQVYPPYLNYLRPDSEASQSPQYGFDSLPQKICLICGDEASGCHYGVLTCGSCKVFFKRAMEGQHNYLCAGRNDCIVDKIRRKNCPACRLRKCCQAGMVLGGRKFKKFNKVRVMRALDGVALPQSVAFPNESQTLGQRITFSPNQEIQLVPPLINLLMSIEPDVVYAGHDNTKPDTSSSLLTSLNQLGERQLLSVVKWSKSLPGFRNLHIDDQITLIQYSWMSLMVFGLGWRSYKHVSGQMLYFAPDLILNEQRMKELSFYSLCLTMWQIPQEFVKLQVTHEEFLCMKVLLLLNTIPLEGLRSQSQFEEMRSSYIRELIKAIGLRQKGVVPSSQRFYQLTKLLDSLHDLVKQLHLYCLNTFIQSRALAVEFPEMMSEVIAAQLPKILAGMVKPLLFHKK

[4] = target: T3, Aldo-keto reductase family 1 member C3 (Homo sapiens, UniProt P42330); experiment: Inhibition of human 17beta-HSD5 expressed in HEK293 cells assessed as enzyme-mediated transformation of [14C]-4-androstene-3,17-dione in to [14C]-testosterone after 18 hrs; type: cell-based
T3 sequence (P42330 whole entry): T1 sequence (whole entry)
How it was run: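 Intact HEK-293 cells stably over-expressing human 17β-HSD5, in fresh culture medium. [14C]-4-androstene-3,17-dione 0.1 μM with inhibitor added in ethanol (ethanol alone as control), 18 h.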

[5] = target: T4, 17-beta-hydroxysteroid dehydrogenase type 2 (Homo sapiens) (UniProt P37059); experiment: Inhibition of human 17beta-HSD2 expressed in HEK293 cells assessed as enzyme-mediated transformation of [14C]-testosterone in to [14C]-4-androstene-3,17-dione at 1 uM; type: cell-based
T4 sequence (whole entry): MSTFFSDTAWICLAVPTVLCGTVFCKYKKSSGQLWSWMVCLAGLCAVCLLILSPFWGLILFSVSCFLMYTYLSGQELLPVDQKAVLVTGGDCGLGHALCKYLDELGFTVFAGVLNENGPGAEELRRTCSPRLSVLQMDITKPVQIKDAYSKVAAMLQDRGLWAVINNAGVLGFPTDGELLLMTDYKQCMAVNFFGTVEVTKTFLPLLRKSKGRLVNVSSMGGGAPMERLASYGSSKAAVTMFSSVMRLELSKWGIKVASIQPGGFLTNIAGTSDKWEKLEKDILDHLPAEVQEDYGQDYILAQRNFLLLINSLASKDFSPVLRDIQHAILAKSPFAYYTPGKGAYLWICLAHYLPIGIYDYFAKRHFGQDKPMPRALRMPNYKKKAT

[6] = target: T4, 17-beta-hydroxysteroid dehydrogenase type 2 (Homo sapiens); experiment: Inhibition of human 17beta-HSD2 expressed in HEK293 cells assessed as enzyme-mediated transformation of [14C]-testosterone in to [14C]-4-androstene-3,17-dione at 0.1 uM; type: cell-based
[7] = target: T5, 17-beta-hydroxysteroid dehydrogenase type 1 (Homo sapiens) (UniProt P14061); experiment: Inhibition of human 17beta-HSD1 expressed in HEK293 cells assessed as enzyme-mediated transformation of [14C]-E1 in to [14C]-E2 at 0.1 uM; type: cell-based
T5 sequence (whole entry): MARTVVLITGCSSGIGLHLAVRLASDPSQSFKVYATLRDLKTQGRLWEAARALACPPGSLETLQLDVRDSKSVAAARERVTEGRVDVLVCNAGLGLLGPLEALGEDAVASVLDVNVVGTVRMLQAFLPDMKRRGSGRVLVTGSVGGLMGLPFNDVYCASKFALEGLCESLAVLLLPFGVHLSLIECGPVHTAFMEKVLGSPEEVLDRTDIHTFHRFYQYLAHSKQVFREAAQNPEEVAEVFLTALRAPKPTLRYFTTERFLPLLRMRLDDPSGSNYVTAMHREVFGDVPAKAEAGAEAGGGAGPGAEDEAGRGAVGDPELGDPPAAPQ

[8] = target: T5, 17-beta-hydroxysteroid dehydrogenase type 1 (Homo sapiens); experiment: Inhibition of human 17beta-HSD1 expressed in HEK293 cells assessed as enzyme-mediated transformation of [14C]-E1 in to [14C]-E2 at 1 uM; type: cell-based
[9] = target: T6, 17-beta-hydroxysteroid dehydrogenase type 3 (Homo sapiens) (UniProt P37058); experiment: Inhibition of human 17beta-HSD3 expressed in HEK293 cells assessed as enzyme-mediated transformation of [14C]-4-androstene-3,17-dione in to [14C]-testosterone at 1 uM; type: cell-based
T6 sequence (whole entry): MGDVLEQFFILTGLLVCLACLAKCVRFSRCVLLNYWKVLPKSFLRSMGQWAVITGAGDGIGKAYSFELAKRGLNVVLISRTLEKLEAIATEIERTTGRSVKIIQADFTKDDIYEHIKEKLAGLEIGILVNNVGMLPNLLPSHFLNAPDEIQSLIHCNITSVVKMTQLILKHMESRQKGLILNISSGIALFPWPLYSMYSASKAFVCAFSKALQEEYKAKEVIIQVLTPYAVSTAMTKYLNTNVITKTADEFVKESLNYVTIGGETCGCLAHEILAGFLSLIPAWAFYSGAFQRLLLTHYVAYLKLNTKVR

[10] = target: T6, 17-beta-hydroxysteroid dehydrogenase type 3 (Homo sapiens); experiment: Inhibition of human 17beta-HSD3 expressed in HEK293 cells assessed as enzyme-mediated transformation of [14C]-4-androstene-3,17-dione in to [14C]-testosterone at 0.1 uM; type: cell-based

| SMILES | inhibition [1] | inhibition [2] | IC50 [4] | further results |
| --- | --- | --- | --- | --- |
| C[C@]12CC[C@@H]3c4ccc(O)cc4CC[C@H]3[C@@H]1CC[C@@]21CCC(=O)O1 | 47% | 79% |  |  |
| C[C@]12CC[C@@H]3c4ccc(O)cc4CC[C@H]3[C@@H]1C[C@@H]1CCC(=O)O[C@@H]12 | 55% | 85% |  |  |
| C[C@]12CC[C@@H]3c4ccc(O)cc4CC[C@H]3[C@@H]1CC[C@@H]2O |  |  |  | Activity [3]: 6% |
| C[C@]12CC[C@@H]3c4ccc(O)cc4CC[C@H]3[C@@H]1CC[C@@]21CC=CC(=O)O1 | 79% | 92% | 0.049 µM |  |
| COC(=O)C1CC[C@@]2(CC[C@H]3[C@@H]4CCc5cc(O)ccc5[C@H]4CC[C@@]32C)OC1=O (mixture of isomers) | 78% | 92% | 0.072 µM |  |
| C[C@]12CC[C@@H]3c4ccc(O)cc4CC[C@H]3[C@@H]1CC[C@@]21CCCCC(=O)O1 | 90% | 93% | 0.042 µM |  |
| C[C@]12CCC(=O)C=C1CC[C@@H]1[C@@H]2CC[C@@]2(C)[C@H]1CC[C@@]21CCC(=O)O1 | 19% | 61% |  |  |
| CC1CC[C@@]2(CC[C@H]3[C@@H]4CCc5cc(O)ccc5[C@H]4CC[C@@]32C)OC1=O (mixture of isomers) | 93% | 94% | 0.016 µM | Activity [5]: Active; Activity [6]: Active |
| C[C@]12CCC(=O)C=C1CC[C@@H]1[C@@H]2CC[C@]2(C)C(=O)CC[C@@H]12 | 21% | 45% |  |  |
| COC1CC[C@@]2(CC[C@H]3[C@@H]4CCc5cc(O)ccc5[C@H]4CC[C@@]32C)O1 (stereo in doubt; 7) | 0% | 4% |  |  |
| CCCC1CC[C@@]2(CC[C@H]3[C@@H]4CCc5cc(O)ccc5[C@H]4CC[C@@]32C)OC1=O (mixture of isomers) | 41% | 83% |  |  |
| C[C@]12CCC(=O)CC1CC[C@@H]1[C@@H]2CC[C@@]2(C)[C@H]1CC[C@@]21CCC(=O)O1 (stereo not given in full) | 15% | 63% |  |  |
| CC(=O)S[C@@H]1CC2=CC(=O)CC[C@]2(C)[C@H]2CC[C@@]3(C)[C@@H](CC[C@@]34CCC(=O)O4)[C@H]12 | 27% | 57% |  |  |
| C[C@]12CC[C@@H]3c4ccc(O)cc4CC[C@H]3[C@@H]1CC[C@@]21CCC(O)O1 (mixture of isomers) | 19% | 61% |  |  |
| COC1CC[C@@]2(CC[C@H]3[C@@H]4CCc5cc(O)ccc5[C@H]4CC[C@@]32C)O1 (stereo in doubt; 8) | 0% | 16% |  |  |
| C[C@]12CCC(=O)CC1C(=O)C[C@@H]1[C@@H]2CC[C@@]2(C)[C@H]1CC[C@@]21CCC(=O)O1 (stereo not given in full) | 14% | 45% |  |  |
| C[C@]12CC[C@@H]3c4ccc(O)cc4CC[C@H]3[C@@H]1C[C@@H]1CC(=O)O[C@@H]12 | 30% | 62% |  |  |
| CC1CC(=O)O[C@]2(CC[C@H]3[C@@H]4CCc5cc(O)ccc5[C@H]4CC[C@@]32C)C1 (mixture of isomers) | 88% | 94% | 0.019 µM |  |
| C[C@]12CC[C@@H]3c4ccc(O)cc4CC[C@H]3[C@@H]1C[C@@H]1CCCC(=O)O[C@@H]12 | 70% | 91% | 0.066 µM |  |
| C[C@]12CC[C@@H]3c4ccccc4CC[C@H]3[C@@H]1CC[C@@]21CCCC(=O)O1 | 93% | 95% | 0.01 µM | inhibition [7]: 21%; inhibition [8]: 21%; inhibition [9]: 64%; inhibition [10]: 25% |
| C[C@]12CC[C@@H]3c4ccc(O)cc4CC[C@H]3[C@@H]1CC[C@]21CCC(=O)O1 | 22% | 45% |  |  |
| C[C@@H]1C[C@H]2[C@@H]3CCC4=CC(=O)C=C[C@]4(C)[C@@]3(F)[C@@H](O)C[C@]2(C)[C@@]1(O)C(=O)CO |  |  |  | Activity [3]: 0% |
| C[C@]12CCC3(CCC(=O)O3)CC1CC[C@@H]1[C@@H]2CC[C@@]2(C)[C@H]1CC[C@@]21CCC(=O)O1 (stereo not given in full) | 7% | 29% |  |  |
| C[C@]12CC[C@@H]3c4ccc(O)cc4CC[C@H]3[C@@H]1C[C@H]1CCC(=O)O[C@H]12 | 6% | 52% |  |  |
| C=CCC1CC[C@@]2(CC[C@H]3[C@@H]4CCc5cc(O)ccc5[C@H]4CC[C@@]32C)OC1=O (mixture of isomers) | 68% | 91% | 0.107 µM |  |
| C[C@]12CCC(=O)C[C@@H]1CC[C@@H]1[C@@H]2CC[C@]2(C)[C@@H](O)CC[C@@H]12 |  |  |  | Activity [3]: 3% |
| C[C@]12CC[C@@H]3c4ccc(O)cc4CC[C@H]3[C@@H]1CC[C@@]21CCCC(=O)O1 | 92% | 95% | 0.02 µM | inhibition [9]: 34%; Activity [5]: Active; inhibition [10]: 25%; Activity [6]: Active |

— ChEMBL document CHEMBL1153852, “Steroidal lactones as inhibitors of 17beta-hydroxysteroid dehydrogenase type 5: chemical synthesis, enzyme inhibitory activity, and assessment of estrogenic and androgenic activities” (Eur J Med Chem, 2009)
